# In ChEMBL document CHEMBL4350958, “Rational Design of Short Peptide Variants by Using Kunitzin-RE, an Amphibian-Derived Bioactivity Peptide, for Acquired Potent Broad-Spectrum Antimicrobial and Improved Therapeutic Potential of Commensalism Coinfection of Pathogens” (J Med Chem, 2019):
# Columns and labels:
# Staphylococcus aureus [1] = experiment: Antibacterial activity against Staphylococcus aureus ATCC 29213 measured after 18 to 24 hrs in presence of ZnCl2; assay type: functional
# How it was run: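 MIC broth microdilution (MHB, 0.2% BSA peptide diluent, A492, 95% inhibition) run in the presence of physiological salts at final concentrations of 6 μM NH4Cl or 8 μM ZnCl2. Three independent assays, each with three technical replicates.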
# Escherichia coli [2] = experiment: Antibacterial activity against Escherichia coli ATCC 25922 measured after 18 to 24 hrs in presence of FeCl3; assay type: functional
# Pseudomonas aeruginosa = experiment: Antibacterial activity against Pseudomonas aeruginosa ATCC 27853 measured after 24 hrs; assay type: functional
# How it was run: (§1)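 Broth microdilution adapted from NCCLS. Mid-log bacteria were diluted in MHB to a final (0.5–1) × 10^5 CFU mL−1. Peptides were serially diluted in 0.2% BSA and mixed with an equal volume of cells. After 24 h at 37 °C, MIC was read at A492 as the lowest concentration inhibiting 95% of growth. At least three independent experiments, each with three technical replicates.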
# Escherichia coli [3] = experiment: Bactericidal activity against Escherichia coli K99 incubated for 24 hrs followed by replating on agar plate and measured after overnight incubation; assay type: functional; details: for MBC: K99, 24 h, read-out: MBC>99.9
# How it was run: (§2)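 Mid-log bacteria diluted in MHB to (0.5–1) × 10^5 CFU/mL and mixed 1:1 with peptide serially diluted in 0.2% BSA. After 24 h at 37 °C, 50 μL of each mixture was plated on agar and incubated overnight. MBC taken as the lowest concentration killing >99.9% of cells. At least three independent experiments, each with three technical replicates.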
# Candida albicans [4] = experiment: Antifungal activity against Candida albicans cgmcc2.2086 measured after 48 hrs in presence of NaCl by broth microdilution method; assay type: functional
# Staphylococcus aureus [5] = experiment: Antibacterial activity against Staphylococcus aureus ATCC 25923 measured after 24 hrs; assay type: functional
# How it was run: (§3)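 Broth microdilution modified from NCCLS. Mid-log bacteria at (0.5–1) × 10^5 CFU mL−1 in MHB, mixed with peptides serially diluted in 0.2% BSA. Incubated 24 h at 37 °C, read at A492. MIC taken as lowest concentration giving 95% growth inhibition. At least three independent experiments, each with three technical replicates.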
# [6] = test system: Staphylococcus epidermidis; experiment: Antibacterial activity against Staphylococcus epidermidis ATCC 12228 measured after 24 hrs; assay type: functional; how it was run: as §1
# Escherichia coli [7] = experiment: Antibacterial activity against Escherichia coli K99 measured after 24 hrs; assay type: functional; how it was run: as §1
# Candida tropicalis = experiment: Antifungal activity against Candida tropicalis cgmcc2.1975 measured after 48 hrs by broth microdilution method; assay type: functional
# How it was run: (§4)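 Modified CLSI M27-A2 microdilution. Yeast colonies were diluted in MOPS-buffered RPMI 1640 to a final (0.5–1) × 10^3 CFU mL−1 and mixed with an equal volume of peptide serially diluted in 0.2% BSA. After 48 h at 28 °C, MIC was read at A492 as the lowest concentration inhibiting 95% of growth. At least three independent experiments, each with three technical replicates.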
# Staphylococcus aureus [8] = experiment: Antibacterial activity against methicillin-resistant Staphylococcus aureus ATCC 43300 measured after 24 hrs; assay type: functional; how it was run: as §3
# Candida parapsilosis = experiment: Antifungal activity against Candida parapsilosis cgmcc2.3989 measured after 48 hrs by broth microdilution method; assay type: functional; how it was run: as §4
# Salmonella typhimurium = experiment: Bactericidal activity against Salmonella typhimurium ATCC 14028 incubated for 24 hrs followed by replating on agar plate and measured after overnight incubation; assay type: functional; details: for MBC>99.9: Salmonella enterica subsp. enterica serovar Typhimurium; for MBC: Salmonella enterica, ATCC 14028, 24 h, read-out: MBC>99.9; how it was run: as §2
# Staphylococcus aureus [9] = experiment: Antibacterial activity against Staphylococcus aureus ATCC 29213 measured after 18 to 24 hrs in presence of KCl; assay type: functional
# Staphylococcus aureus [10] = experiment: Antibacterial activity against Staphylococcus aureus ATCC 29213 measured after 18 to 24 hrs in presence of NaCl; assay type: functional
# Staphylococcus aureus [11] = experiment: Antibacterial activity against Staphylococcus aureus ATCC 29213 measured after 18 to 24 hrs in presence of FeCl3; assay type: functional
# Staphylococcus aureus [12] = experiment: Antibacterial activity against Staphylococcus aureus ATCC 29213 measured after 18 to 24 hrs in presence of CaCl2; assay type: functional
# Escherichia coli [13] = experiment: Antibacterial activity against Escherichia coli ATCC 25922 measured after 18 to 24 hrs in presence of NaCl; assay type: functional
# Candida albicans [14] = experiment: Antifungal activity against Candida albicans cgmcc2.2086 measured after 48 hrs in presence of MgCl by broth microdilution method; assay type: functional
# [15] = Therapeutic index, ratio of MHC10 for hemolytic activity in human RBC to MIC95 against methicillin-resistant Staphylococcus aureus ATCC 43300; assay type: toxicity; details: human red blood cells (erythrocytes), read-out: TI
# How it was run: (§5)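 Therapeutic index = MHC divided by MIC. MHC is the lowest concentration giving >10% lysis of human RBC (1 h, 37 °C, 1-128 µM, A576). MIC is 95% growth inhibition by broth microdilution: bacteria in MHB 24 h at 37 °C; Candida in MOPS-buffered RPMI 1640 at (0.5–1) × 10^3 CFU mL−1, 48 h at 28 °C.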
# [16] = Therapeutic index, ratio of MHC10 for hemolytic activity in human RBC to MIC95 against Candida albicans cgmcc2.2086; assay type: toxicity; details: human red blood cells (erythrocytes), read-out: TI; how it was run: as §5
# [17] = Therapeutic index, ratio of MHC10 for hemolytic activity in human RBC to MIC95 against Staphylococcus epidermidis ATCC 12228; assay type: toxicity; details: human red blood cells (erythrocytes), read-out: TI; how it was run: as §5
# [18] = Therapeutic index, ratio of MHC10 for hemolytic activity in human RBC to MIC95 against Candida tropicalis cgmcc2.1975; assay type: toxicity; details: human red blood cells (erythrocytes), read-out: TI; how it was run: as §5
# Erythrocyte = experiment: Hemolytic activity in human RBC measured after 1 hr; assay type: ADME, cell-based
# How it was run: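 Fresh healthy-donor human erythrocytes at ~1% (v/v) in PBS pH 7.4, mixed 1:1 with peptide (1–128 µM), 1 h at 37 °C. After centrifugation at 1000×g, supernatant hemoglobin read at 576 nm. Untreated cells set 0% and 0.1% Triton X-100 set 100%. MHC defined as the concentration giving >10% hemolysis. Three or more independent experiments, triplicates.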
# [19] = Conformational stability in 50% trifluoro-ethyl alcohol assessed as alpha-helical structural propensity by measuring absorption spectra at minimum dichroic band at 35 uM by CD spectra analysis; assay type: physicochemical
# How it was run: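 CD spectra from 190 to 250 nm of peptide at 35 μM in 10 mM PBS, 30 mM SDS micelles or 50% TFE, recorded in a 1.0-mm quartz cell. Ellipticity was converted to mean residue ellipticity. Three independent scans, each averaged over more than 3 runs.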
# [20] = Cytotoxicity against mouse RAW264.7 cells assessed as cell viability at 2 to 64 uM measured after 18 to 24 hrs by MTT assay relative to control; assay type: cell-based; details: RAW264.7 cells, read-out: Activity
# How it was run: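 MTT assay: RAW264.7 cells seeded at 1.0–2.0×10^4 per well and exposed to peptide (2–64 µM) for 18–24 h at 37 °C in 5% CO2. MTT (0.5 mg/mL) added for 4 h, formazan dissolved in DMSO, read at 570 nm. At least three independent experiments with triplicate wells.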
# [21] = Lodderomyces parapsilosis, cgmcc2.3989, 48 h
Compound,MIC95 (Staphylococcus aureus [1]),MIC95 (Escherichia coli [2]),MIC95 (Staphylococcus aureus [9]),MIC95 (Staphylococcus aureus [10]),MIC95 (Staphylococcus aureus [11]),MIC95 (Staphylococcus aureus [12]),MIC95 (Escherichia coli [13]),"MIC95 (Pseudomonas aeruginosa; ATCC 27853, 24 h)","MIC95 (Candida albicans [4]; cgmcc2.2086, 48 h)",selectivity ratio [15],selectivity ratio [16],"MIC95 (Staphylococcus aureus [5]; ATCC 25923, 24 h)","MIC95 ([6]; ATCC 12228, 24 h)","MIC95 (Escherichia coli [7]; K99, 24 h)","MIC95 (Candida tropicalis; cgmcc2.1975, 48 h)","MIC95 (Staphylococcus aureus [8]; ATCC 43300, 24 h)",MIC95 (Candida parapsilosis; [21]),selectivity ratio [17],selectivity ratio [18],"MIC95 (Candida albicans [14]; cgmcc2.2086, 48 h)",also measured
GENTAMICIN,1 µM,1 µM,1 µM,2 µM,1 µM,4 µM,4 µM,,,,,,,,,,,,,,MIC95 (Pseudomonas aeruginosa): 1 µM; MBC>99.9 (Escherichia coli [3]): 0.5 µM; MIC95 (Candida albicans [4]): > 128 µM; MIC95 (Staphylococcus aureus [5]): 1 µM; MIC95 [6]: 1 µM; MIC95 (Escherichia coli [7]): 0.5 µM; MIC95 (Candida tropicalis): > 128 µM; MIC95 (Staphylococcus aureus [8]): 8 µM; MIC95 (Candida parapsilosis): > 128 µM; MBC>99.9 (Salmonella typhimurium): 4 µM; MIC95 (Candida albicans [14]): > 128 µM
CC[C@H](C)[C@H](NC(=O)CN)C(=O)NCC(=O)N[C@@H](C)C(=O)N[C@H](C(=O)N[C@@H](CC(C)C)C(=O)N[C@@H](CCCCN)C(=O)N[C@H](C(=O)N[C@@H](CC(C)C)C(=O)N[C@H](C(=O)N[C@H](C(=O)NCC(=O)N[C@@H](CC(C)C)C(=O)N1CCC[C@H]1C(=O)N[C@@H](C)C(=O)N[C@@H](CC(C)C)C(=O)N[C@H](C(=O)N[C@@H](CO)C(=O)N[C@@H](Cc1c[nH]c2ccccc12)C(=O)N[C@H](C(=O)N[C@@H](CCCCN)C(=O)N[C@@H](CCCNC(=N)N)C(=O)N[C@@H](CCCCN)C(=O)N[C@@H](CCCNC(=N)N)C(=O)N[C@@H](CCC(N)=O)C(=O)N[C@@H](CCC(N)=O)C(N)=O)[C@@H](C)CC)[C@@H](C)CC)[C@@H](C)O)[C@@H](C)O)C(C)C)C(C)C [MELITTIN],4 µM,2 µM,4 µM,8 µM,4 µM,8 µM,4 µM,2 µM,8 µM,0.35,0.32,8 µM,2 µM,2 µM,4 µM,1 µM,2 µM,0.35,0.32,4 µM,MBC (Escherichia coli [3]): 2 µM; MBC (Salmonella typhimurium): 2 µM; MHC10 (Erythrocyte): 1 µM
POLYMYXIN B,32 µM,2 µM,32 µM,64 µM,32 µM,64 µM,4 µM,,,,,,,,,,,,,,MIC95 (Pseudomonas aeruginosa): 2 µM; MBC>99.9 (Escherichia coli [3]): 1 µM; MIC95 (Candida albicans [4]): 128 µM; MIC95 (Staphylococcus aureus [5]): 64 µM; MIC95 [6]: 32 µM; MIC95 (Escherichia coli [7]): 1 µM; MIC95 (Candida tropicalis): > 128 µM; MIC95 (Staphylococcus aureus [8]): 64 µM; MIC95 (Candida parapsilosis): 8 µM; MBC>99.9 (Salmonella typhimurium): 2 µM; MIC95 (Candida albicans [14]): 32 µM
CC(C)(O/N=C(\C(=O)N[C@@H]1C(=O)N2C(C(=O)[O-])=C(C[n+]3ccccc3)CS[C@H]12)c1csc(N)n1)C(=O)O [CEFTAZIDIME],16 µM,2 µM,16 µM,16 µM,16 µM,32 µM,4 µM,2 µM,> 128 µM,,,16 µM,16 µM,0.5 µM,> 128 µM,16 µM,> 128 µM,,,> 128 µM,MBC (Escherichia coli [3]): 1 µM; MBC (Salmonella typhimurium): 1 µM
H-AARIILRDRFR-NH2,> 128 µM,> 128 µM,> 128 µM,> 128 µM,> 128 µM,> 128 µM,> 128 µM,> 128 µM,> 128 µM,2,2,> 128 µM,> 128 µM,> 128 µM,> 128 µM,> 128 µM,> 128 µM,2,2,> 128 µM,Activity [19]: 208 to 222 nm; viability at up to 64 µM [20]: 90 to 100%; MHC10 (Erythrocyte): > 128 µM
H-AAKIILNPKFR-NH2,> 128 µM,> 128 µM,> 128 µM,> 128 µM,> 128 µM,> 128 µM,> 128 µM,> 128 µM,> 128 µM,2,2,> 128 µM,> 128 µM,> 128 µM,> 128 µM,> 128 µM,> 128 µM,2,2,> 128 µM,Stability [19]: Unstable; viability at up to 64 µM [20]: 90 to 100%; MHC10 (Erythrocyte): > 128 µM
